ChEMBL document CHEMBL2040715, “Discovery of a Potent HIV Integrase Inhibitor that Leads to a Prodrug with Significant anti-HIV Activity” (ACS Med Chem Lett, 2011)

Biological target: Human immunodeficiency virus type 1 integrase (Human immunodeficiency virus 1, UniProt Q7ZJM1)
Assay: Inhibition of HIV1 integrase-mediated strand transfer
Settings: not given

Sequence of Human immunodeficiency virus type 1 integrase (Q7ZJM1 whole entry): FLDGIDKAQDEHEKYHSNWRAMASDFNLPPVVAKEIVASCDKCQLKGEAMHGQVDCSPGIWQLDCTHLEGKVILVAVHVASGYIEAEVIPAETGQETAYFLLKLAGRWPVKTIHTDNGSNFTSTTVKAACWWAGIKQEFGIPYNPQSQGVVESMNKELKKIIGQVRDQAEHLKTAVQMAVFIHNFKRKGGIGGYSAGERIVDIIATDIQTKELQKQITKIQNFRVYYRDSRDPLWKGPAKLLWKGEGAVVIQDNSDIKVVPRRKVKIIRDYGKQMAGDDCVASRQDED

Row | SMILES | IC50 [µM]
1 | O=C(O)/C(O)=C/C(=O)c1cc(Cc2ccccc2)cn(Cc2ccccc2)c1=O | 0.07
2 | CC(C)OC(=O)/C(O)=C/C(=O)c1cc(Cc2ccc(F)cc2F)cn(Cc2ccccc2F)c1=O | > 0.475

Test system: not listed separately
Assay: Cytotoxicity against human MAGI cells by MTS assay
Format: cell-based
Settings: not given

Row | SMILES | CC50 [µM] | CC90 [µM]
3 | CC(C)OC(=O)/C(O)=C/C(=O)c1cc(Cc2ccc(F)cc2F)cn(Cc2ccccc2F)c1=O | 135 | > 200

Test system: Human immunodeficiency virus 1
Assay: Antiviral activity against HIV1 infected in human MT4 cells
Settings: Human immunodeficiency virus 1, MT4

Row | SMILES | EC50 [µM]
4 | O=C(O)C(=O)CC(=O)c1cccn1Cc1ccc(F)cc1 | 1

Test system: Human immunodeficiency virus 1
Assay: Antiviral activity against HIV1 infected in MAGI cells by beta-galactosidase reporter gene assay
Format: functional, organism-based
Settings: Human immunodeficiency virus 1, MAGI
Method in brief: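 HIV-1 infection of MAGI cells, with raltegravir as the MOI-sensitive positive control validating each run. EC50 and EC90 were determined.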

Row | SMILES | EC50 [µM]
5 | O=C(O)/C(O)=C/C(=O)c1cc(Cc2ccc(F)c(Cl)c2)cn(Cc2ccccc2F)c1=O | 2.2
6 | Cc1cccc(Cn2cc(Cc3ccccc3F)cc(C(=O)/C=C(\O)C(=O)O)c2=O)c1 | 0.9
7 | O=C(O)/C(O)=C/C(=O)c1cc(Cc2ccccc2)cn(Cc2ccc(F)c(Cl)c2)c1=O | 0.8
8 | Cc1cccc(Cn2cc(Cc3ccc(F)cc3F)cc(C(=O)/C=C(\O)C(=O)O)c2=O)c1 | 0.7
9 | O=C(O)/C(O)=C/C(=O)c1cc(Cc2cccc(Cl)c2F)cn(Cc2cccc(Cl)c2F)c1=O | 2.4
10 | Cc1ccc(Cn2cc(Cc3ccccc3F)cc(C(=O)/C=C(\O)C(=O)O)c2=O)cc1 | 0.7
11 | COc1ccc(Cn2cc(Cc3ccccc3)cc(C(=O)/C=C(\O)C(=O)O)c2=O)cc1 | 1.8
12 | Cc1cc(F)ccc1Cc1cc(C(=O)/C=C(\O)C(=O)O)c(=O)n(Cc2ccc(F)cc2)c1 | 1
13 | Cc1cc(F)ccc1Cc1cc(C(=O)/C=C(\O)C(=O)O)c(=O)n(Cc2ccccc2)c1 | 1.3
14 | O=C(O)/C(O)=C/C(=O)c1cc(Cc2ccccc2F)cn(Cc2ccc(F)cc2)c1=O | 0.8
15 | O=C(O)/C(O)=C/C(=O)c1cc(Cc2ccccc2)cn(Cc2c(F)cccc2F)c1=O | 1.5
16 | O=C(O)/C(O)=C/C(=O)c1cc(Cc2ccccc2F)cn(Cc2ccccc2F)c1=O | 0.7
17 | O=C(O)/C(O)=C/C(=O)c1cc(Cc2ccccc2)cn(Cc2ccc(F)cc2)c1=O | 1
18 | O=C(O)/C(O)=C/C(=O)c1cc(Cc2ccccc2)cn(Cc2cc(Cl)ccc2F)c1=O | 0.9
19 | O=C(O)/C(O)=C/C(=O)c1cc(Cc2ccccc2F)cn(Cc2ccc(F)cc2F)c1=O | 0.6
20 | O=C(O)/C(O)=C/C(=O)c1cc(Cc2cccc(Cl)c2)cn(Cc2ccc(F)cc2)c1=O | 1.4
21 | O=C(O)/C(O)=C/C(=O)c1cc(Cc2ccccc2)cn(Cc2ccccc2F)c1=O | 0.9
22 | Cc1ccc(Cn2cc(Cc3ccc(F)c(Cl)c3)cc(C(=O)/C=C(\O)C(=O)O)c2=O)cc1 | > 5
23 | O=C(O)/C(O)=C/C(=O)c1cc(Cc2ccc(F)cc2)cn(Cc2ccc(F)cc2)c1=O | 0.8

Row | SMILES | EC50 [µM]
24 | O=C(O)/C(O)=C/C(=O)c1cc(Cc2ccc(F)cc2)cn(Cc2c(F)cccc2F)c1=O | 1.4
25 | O=C(O)/C(O)=C/C(=O)c1cc(Cc2ccc(F)cc2F)cn(Cc2ccc(F)cc2)c1=O | 0.6
26 | O=C(O)/C(O)=C/C(=O)c1cc(Cc2cccc(Cl)c2)cn(Cc2ccccc2F)c1=O | 1.9
27 | O=C(O)/C(O)=C/C(=O)c1cc(Cc2ccccc2F)cn(Cc2cccc(Cl)c2)c1=O | 0.7
28 | Cc1cccc(Cn2cc(Cc3ccc(F)c(Cl)c3)cc(C(=O)/C=C(\O)C(=O)O)c2=O)c1 | 2.2
29 | O=C(O)/C(O)=C/C(=O)c1cc(Cc2cccc(Cl)c2)cn(Cc2ccc(F)c(Cl)c2)c1=O | 1.2
30 | O=C(O)/C(O)=C/C(=O)c1cc(Cc2ccccc2Cl)cn(Cc2ccc(F)cc2F)c1=O | 0.8
31 | O=C(O)/C(O)=C/C(=O)c1cc(Cc2ccccc2)cn(Cc2ccc(F)cc2F)c1=O | 0.6
32 | O=C(O)/C(O)=C/C(=O)c1cc(Cc2cccc(C(=O)O)c2)cn(Cc2ccccc2)c1=O | > 5
33 | CC(C)OC(=O)/C(O)=C/C(=O)c1cc(Cc2ccc(F)cc2F)cn(Cc2ccc(F)cc2F)c1=O | 0.046
34 | O=C(O)/C(O)=C/C(=O)c1cc(Cc2cccc(Cl)c2)cn(Cc2cccc(Cl)c2F)c1=O | 1.4
35 | O=C(O)/C(O)=C/C(=O)c1cc(Cc2ccccc2)cn(Cc2ccccc2)c1=O | 2.1
36 | Cc1cccc(Cc2cc(C(=O)/C=C(\O)C(=O)O)c(=O)n(Cc3cccc(Cl)c3F)c2)c1 | 1.4
37 | O=C(O)/C(O)=C/C(=O)c1cc(Cc2ccccc2F)cn(Cc2cccc(F)c2F)c1=O | 0.8
38 | O=C(O)/C(O)=C/C(=O)c1cc(Cc2ccccc2F)cn(Cc2cccc(F)c2)c1=O | 1.9
39 | O=C(O)/C(O)=C/C(=O)c1cc(Cc2ccc(F)c(Cl)c2)cn(Cc2ccc(F)cc2F)c1=O | 1.4
40 | Cc1cc(F)ccc1Cc1cc(C(=O)/C=C(\O)C(=O)O)c(=O)n(Cc2ccccc2F)c1 | 1.3
41 | Cc1ccc(Cn2cc(Cc3ccc(F)cc3)cc(C(=O)/C=C(\O)C(=O)O)c2=O)cc1 | 1.6
42 | CC(C)OC(=O)/C(O)=C/C(=O)c1cc(Cc2ccc(F)cc2F)cn(Cc2ccccc2F)c1=O | 0.009

Row | SMILES | EC50 [µM]
43 | O=C(O)/C(O)=C/C(=O)c1cc(Cc2ccccc2)cn(Cc2ccc(F)c(Cl)c2F)c1=O | 0.6
44 | O=C(O)/C(O)=C/C(=O)c1cc(Cc2ccc(F)cc2)cn(Cc2ccccc2F)c1=O | 0.7
45 | O=C(O)/C(O)=C/C(=O)c1cc(Cc2cccc(Cl)c2)cn(Cc2ccc(Cl)cc2)c1=O | 2.5
46 | O=C(O)/C(O)=C/C(=O)c1cc(Cc2ccc(F)c(Cl)c2)cn(Cc2ccc(F)cc2)c1=O | > 5
47 | O=C(O)/C(O)=C/C(=O)c1cc(Cc2ccc(F)cc2F)cn(Cc2ccc(F)cc2F)c1=O | 0.3
48 | O=C(O)/C(O)=C/C(=O)c1cc(Cc2ccccc2)cn(Cc2cccc(Cl)c2F)c1=O | 0.7
49 | O=C(O)/C(O)=C/C(=O)c1cc(Cc2ccc(F)cc2)cn(Cc2cccc(F)c2F)c1=O | 0.7
50 | O=C(O)/C(O)=C/C(=O)c1cc(Cc2ccc(F)cc2)cn(Cc2cccc(Cl)c2)c1=O | 1.2
51 | O=C(O)/C(O)=C/C(=O)c1cc(Cc2cccc(Cl)c2F)cn(Cc2cccc(Cl)c2)c1=O | 1.5
52 | O=C(O)/C(O)=C/C(=O)c1cc(Cc2cccc(Cl)c2)cn(Cc2cccc(Cl)c2)c1=O | 1.1
53 | Cc1ccc(Cn2cc(Cc3cccc(Cl)c3)cc(C(=O)/C=C(\O)C(=O)O)c2=O)cc1 | 2.5
54 | O=C(O)/C(O)=C/C(=O)c1cc(Cc2ccc(F)cc2F)cn(Cc2ccccc2)c1=O | 0.8
55 | COc1ccc(Cc2cc(C(=O)/C=C(\O)C(=O)O)c(=O)n(Cc3ccc(OC)cc3)c2)cc1 | > 5
56 | O=C(O)/C(O)=C/C(=O)c1cc(Cc2ccc(F)cc2)cn(Cc2cccc(F)c2)c1=O | 1
57 | O=C(O)/C(O)=C/C(=O)c1cc(Cc2ccc(F)c(Cl)c2)cn(Cc2c(F)cccc2F)c1=O | 5.1
58 | O=C(O)/C(O)=C/C(=O)c1cc(Cc2ccccc2)cn(Cc2cccc(F)c2F)c1=O | 0.9
59 | O=C(O)/C(O)=C/C(=O)c1cc(Cc2ccc(F)c(Cl)c2)cn(Cc2ccc(F)c(Cl)c2)c1=O | 2.4
60 | N#Cc1ccc(Cn2cc(Cc3ccccc3F)cc(C(=O)/C=C(\O)C(=O)O)c2=O)cc1 | 1.1
61 | O=C(O)/C(O)=C/C(=O)c1cc(Cc2ccccc2)cn(Cc2cccc(F)c2)c1=O | 2

Test system: not listed separately
Assay: Therapeutic index, ratio of CC50 for human MAGI cells to EC50 for HIV1
Format: cell-based
Settings: not given

Row | SMILES | Ratio CC50/EC50
62 | CC(C)OC(=O)/C(O)=C/C(=O)c1cc(Cc2ccc(F)cc2F)cn(Cc2ccccc2F)c1=O | 15000

Test system: not listed separately
Assay: Cytotoxicity against PBMC
Format: cell-based
Settings: human

Row | SMILES | CC50 [µM]
63 | O=C(/C=C(\O)c1nc[nH]n1)c1ccc(Cc2ccc(F)cc2)o1 [S-1360] | 110
